Assays:
CAKI-1 = experiment: Antitumor activity against human CAKI1 cells; type: functional
Method in brief: (§1)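 Tested in the NCI in vitro disease-oriented human tumor cell screen. The endpoints are IC50 (molar concentration giving 50% growth inhibition), TGI (total growth inhibition) and LC50 (50% net cell death). The maximal concentration tested was 100 μM. Subpanel values are means of several individual cell lines.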

NCI [1] = experiment: Antitumor activity against human NCI renal cancer cell line panel; type: functional, cell-based; method in brief: as §1
COLO 205 = experiment: Antitumor activity against human COLO 205 cells; type: functional; method in brief: as §1
NCI-H23 = experiment: Antitumor activity against human NCI-H23 cells; type: functional; method in brief: as §1
A549 = experiment: Antitumor activity against human A549 cells; type: functional; method in brief: as §1
[2] = Half life of hydrolysis in deuterated phosphate buffer at pD 7.8; details: deuterated phosphate buffer, pH 7.8
MDA-MB-231 = experiment: Antitumor activity against human MDA-MB-231 cells; type: functional; method in brief: as §1
BT-549 = experiment: Antitumor activity against human BT549 cells; type: functional; method in brief: as §1
MCF7 = experiment: Antitumor activity against human MCF7 cells; type: functional; method in brief: as §1
SNB-75 = experiment: Antitumor activity against human SNB75 cells; type: functional
Method in brief: (§2)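 NCI in vitro disease-oriented tumour cell line screen. Read-outs are IC50 (molar concentration giving 50% growth inhibition), TGI (molar concentration giving total inhibition of net growth) and LC50 (molar concentration giving 50% net cell death). The maximal concentration tested was 100 μM.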

OVCAR-4 = experiment: Antitumor activity against human OVCAR4 cells; type: functional; method in brief: as §1
UACC-62 = experiment: Antitumor activity against human UACC62 cells; type: functional; method in brief: as §2
SF-295 = experiment: Antitumor activity against human SF295 cells; type: functional; method in brief: as §1
SNB-19 = experiment: Antitumor activity against human SNB19 cells; type: functional; method in brief: as §1
SK-MEL-28 = experiment: Antitumor activity against human SK-MEL-28 cells; type: functional; method in brief: as §1
RPMI-8226 = experiment: Antitumor activity against human RPMI8226 cells; type: functional; method in brief: as §1
786-0 = experiment: Antitumor activity against human 786-0 cells; type: functional; method in brief: as §1
SK-MEL-2 = experiment: Antitumor activity against human SK-MEL-2 cells; type: functional; method in brief: as §1
[3] = Antitumor activity against human LOX IMV1 cells; type: functional, cell-based; method in brief: as §1
SF-268 = experiment: Antitumor activity against human SF268 cells; type: functional; method in brief: as §1
NCI [4] = experiment: Antitumor activity against human NCI breast cancer cell line panel; type: functional, cell-based; method in brief: as §1
NCI-H460 = experiment: Antitumor activity against human NCI-H460 cells; type: functional; method in brief: as §1
SF-539 = experiment: Antitumor activity against human SF539 cells; type: functional; method in brief: as §1
OVCAR-5 = experiment: Antitumor activity against human OVCAR5 cells; type: functional; method in brief: as §1
EKVX = experiment: Antitumor activity against human EKVX cells; type: functional; method in brief: as §1
NCI [5] = experiment: Antitumor activity against human NCI CNS cancer cell line panel; type: functional, cell-based; method in brief: as §1
TK-10 = experiment: Antitumor activity against human TK10 cells; type: functional; method in brief: as §2
NCI-H322M = experiment: Antitumor activity against human NCI-H322M cells; type: functional; method in brief: as §1
HCT-116 = experiment: Antitumor activity against human HCT116 cells; type: functional; method in brief: as §1
OVCAR-3 = experiment: Antitumor activity against human OVCAR-3 cells; type: functional; method in brief: as §1
DU-145 = experiment: Antitumor activity against human DU145 cells; type: functional; method in brief: as §1
NCI [6] = experiment: Antitumor activity against human NCI leukemia cell line panel; type: functional, cell-based; method in brief: as §1
U-251 = experiment: Antitumor activity against human U251 cells; type: functional; method in brief: as §2
IGROV-1 = experiment: Antitumor activity against human IGROV1 cells; type: functional; method in brief: as §1
Hs-578T = experiment: Antitumor activity against human HS578T cells; type: functional; details: Homo sapiens, Hs-578T; method in brief: as §1
MDA-MB-435 = experiment: Antitumor activity against human MDA-MB-435 cells; type: functional; method in brief: as §1
[7] = tested on: Non-small cell lung cancer cell line; experiment: Antitumor activity against human NCI non-small cell lung cancer cell line panel; type: functional, cell-based; method in brief: as §1
SK-OV-3 = experiment: Antitumor activity against human SKOV3 cells; type: functional; method in brief: as §1
NCI [8] = experiment: Antitumor activity against human NCI colon cancer cell line panel; type: functional, cell-based; method in brief: as §1
SW-620 = experiment: Antitumor activity against human SW620 cells; type: functional; method in brief: as §2
HOP-92 = experiment: Antitumor activity against human HOP92 cells; type: functional; method in brief: as §1
[9] = read-out: Log LC50 (the source's name) (converted)
[10] = read-out: LC50 (the source's name)

CN(/N=N/c1nc(OCc2ccccc2)c2nc[nH]c2n1)C(=O)Oc1ccc([N+](=O)[O-])cc1 gave a GI50 (CAKI-1) of 11 µM, a CC50 (CAKI-1; [9]) of over 50.1 µM and a TGI (CAKI-1; read-out: Log TGI (converted)) of 35.5 µM. For the same compound, the IC50 (NCI [1]) was 9 µM, the TGI (NCI [1]) was 25 µM and the CC50 (NCI [1]; [10]) was 44 µM. The GI50 (COLO 205) was 10.2 µM, the CC50 (COLO 205; [9]) was over 50.1 µM and the TGI (COLO 205; read-out: Log TGI (converted)) was 29.5 µM. For the same compound, the GI50 (NCI-H23) was 8.51 µM, the LC50 (50% net cell kill) (NCI-H23) was 32.4 µM and the TGI (NCI-H23; read-out: Log TGI (converted)) was 16.2 µM. The GI50 (A549) was 12 µM, the CC50 (A549; [9]) was 50.1 µM and the TGI (A549; read-out: Log TGI (converted)) was 31.6 µM. It also gave a half-life [2] of 23 min, a GI50 (MDA-MB-231) of 5.75 µM and a CC50 (MDA-MB-231; [9]) of over 50.1 µM. For the same compound, the TGI (MDA-MB-231; read-out: Log TGI (converted)) was 18.6 µM, the GI50 (BT-549) was 7.41 µM and the CC50 (BT-549; [9]) was over 50.1 µM. It also gave a TGI (BT-549; read-out: Log TGI (converted)) of 20.4 µM, a GI50 (MCF7) of 12.3 µM and a CC50 (MCF7; [9]) of over 50.1 µM. It also gave a TGI (MCF7; read-out: Log TGI (converted)) of over 50.1 µM, a CC50 (SNB-75; [9]) of over 50.1 µM and a TGI (SNB-75; read-out: Log TGI (converted)) of over 50.1 µM. It also gave a GI50 (OVCAR-4) of 22.9 µM, a CC50 (OVCAR-4; [9]) of over 50.1 µM and a TGI (OVCAR-4; read-out: Log TGI (converted)) of over 50.1 µM. It also gave a GI50 (UACC-62) of 7.59 µM, a CC50 (UACC-62; [9]) of 30.9 µM and a TGI (UACC-62; read-out: Log TGI (converted)) of 15.1 µM. For the same compound, the GI50 (SF-295) was 11.2 µM, the CC50 (SF-295; [9]) was over 50.1 µM and the TGI (SF-295; read-out: Log TGI (converted)) was 33.9 µM. The GI50 (SNB-19) was 9.55 µM, the LC50 (SNB-19) was over 50.1 µM and the TGI (SNB-19; read-out: Log TGI (converted)) was 28.2 µM. The GI50 (SK-MEL-28) was 12.3 µM, the CC50 (SK-MEL-28; [9]) was over 50.1 µM and the TGI (SK-MEL-28; read-out: Log TGI (converted)) was over 50.1 µM. For the same compound, the GI50 (RPMI-8226) was 9.12 µM, the CC50 (RPMI-8226; [9]) was over 50.1 µM and the TGI (RPMI-8226; read-out: Log TGI (converted)) was over 50.1 µM. The GI50 (786-0) was 8.71 µM, the LC50 (concentration giving 50% net cell death) (786-0) was over 50.1 µM and the TGI (786-0; read-out: Log TGI (converted)) was 23.4 µM. For the same compound, the GI50 (SK-MEL-2) was 12 µM, the CC50 (SK-MEL-2; [9]) was over 50.1 µM and the TGI (SK-MEL-2; read-out: Log TGI (converted)) was 28.2 µM. The GI50 [3] was 1.15 µM, the IC50 [3] was 1.1 µM and the CC50 [3, 10] was 27 µM. The CC50 [3, 9] was 26.9 µM, the TGI ([3]; read-out: Log TGI (converted)) was 10.7 µM and the TGI ([3]; read-out: TGI) was 11 µM. The GI50 (SF-268) was 9.33 µM, the CC50 (SF-268; [9]) was over 50.1 µM and the TGI (SF-268; read-out: Log TGI (converted)) was 29.5 µM. The IC50 (NCI [4]) was 10 µM, the TGI (NCI [4]) was 30 µM and the CC50 (NCI [4]; [10]) was 50 µM. For the same compound, the GI50 (NCI-H460) was 6.76 µM, the CC50 (NCI-H460; [9]) was over 50.1 µM and the TGI (NCI-H460; read-out: Log TGI (converted)) was 31.6 µM. It also gave a GI50 (SF-539) of 9.77 µM, a CC50 (SF-539; [9]) of over 50.1 µM and a TGI (SF-539; read-out: Log TGI (converted)) of 28.8 µM. It also gave a GI50 (OVCAR-5) of 11.5 µM, a CC50 (OVCAR-5; [9]) of over 50.1 µM and a TGI (OVCAR-5; read-out: Log TGI (converted)) of over 50.1 µM. For the same compound, the GI50 (EKVX) was 11.5 µM, the CC50 (EKVX; [9]) was over 50.1 µM and the TGI (EKVX; read-out: Log TGI (converted)) was 36.3 µM. For the same compound, the IC50 (NCI [5]) was 9 µM, the TGI (NCI [5]) was 30 µM and the CC50 (NCI [5]; [10]) was 47 µM. The GI50 (TK-10) was 12 µM, the CC50 (TK-10; [9]) was over 50.1 µM and the TGI (TK-10; read-out: Log TGI (converted)) was 33.9 µM. It also gave a GI50 (NCI-H322M) of 9.33 µM, a CC50 (NCI-H322M; [9]) of 45.7 µM and a TGI (NCI-H322M; read-out: Log TGI (converted)) of 20.9 µM. The GI50 (HCT-116) was 8.71 µM, the CC50 (HCT-116; [9]) was 29.5 µM and the TGI (HCT-116; read-out: Log TGI (converted)) was 15.8 µM. It also gave a GI50 (OVCAR-3) of 9.55 µM, an LC50 (OVCAR-3) of over 50.1 µM and a TGI (OVCAR-3; read-out: Log TGI (converted)) of 24.5 µM. The GI50 (DU-145) was 9.12 µM, the CC50 (DU-145; [9]) was 42.7 µM and the TGI (DU-145; read-out: Log TGI (converted)) was 19.5 µM. It also gave an IC50 (NCI [6]) of 14 µM, a TGI (NCI [6]) of 50 µM and a CC50 (NCI [6]; [10]) of 50 µM. For the same compound, the GI50 (U-251) was 7.59 µM, the CC50 (U-251; [9]) was 31.6 µM and the TGI (U-251; read-out: Log TGI (converted)) was 15.1 µM. It also gave a GI50 (IGROV-1) of 12.3 µM, a CC50 (IGROV-1; [9]) of over 50.1 µM and a TGI (IGROV-1; read-out: Log TGI (converted)) of 30.9 µM. It also gave a GI50 (Hs-578T) of 8.71 µM, a CC50 (Hs-578T; [9]) of over 50.1 µM and a TGI (Hs-578T; read-out: Log TGI (converted)) of 29.5 µM. It also gave a GI50 (MDA-MB-435) of 12.3 µM, a CC50 (MDA-MB-435; [9]) of over 50.1 µM and a TGI (MDA-MB-435; read-out: Log TGI (converted)) of 39.8 µM. For the same compound, the IC50 [7] was 11 µM, the TGI [7] was 29 µM and the CC50 [7, 10] was 47 µM. The GI50 (SK-OV-3) was 10.5 µM, the CC50 (SK-OV-3; [9]) was over 50.1 µM and the TGI (SK-OV-3; read-out: Log TGI (converted)) was 28.8 µM. For the same compound, the IC50 (NCI [8]) was 9 µM, the TGI (NCI [8]) was 21 µM and the CC50 (NCI [8]; [10]) was 43 µM. It also gave a GI50 (SW-620) of 9.12 µM, a CC50 (SW-620; [9]) of over 50.1 µM and a TGI (SW-620; read-out: Log TGI (converted)) of 26.3 µM. It also gave a GI50 (HOP-92) of 7.24 µM, a CC50 (HOP-92; [9]) of over 50.1 µM and a TGI (HOP-92; read-out: Log TGI (converted)) of 26.3 µM.
